Assay results reported in ChEMBL document CHEMBL4376814, “Novel cyclin-dependent kinase 9 (CDK9) inhibitor with suppression of cancer stemness activity against non-small-cell lung cancer” (Eur J Med Chem, 2019).
Calls of active or inactive are those of the source. No cut-off for these calls is given here.

How the values were obtained:
SiHa = assay: Antiproliferative activity against human SiHa cells assessed as inhibition of cell viability at 10 uM after 72 hrs by CCK-8 assay relative to control; format: functional
Method in brief: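 Single-concentration viability screen using CCK-8. Cells were seeded at 3000/well and treated for 72 h. A450 read after 1-4 h with reagent. Percent inhibition calculated against untreated control and blank wells as (Ac−As)/(Ac−Ab)×100%.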

NCI-H1975 = assay: Antiproliferative activity against human NCI-H1975 cells assessed as inhibition of cell viability after 72 hrs by CCK-8 assay; format: functional, cell-based; settings: NCI-H1975, 72 h
Method in brief: (§1)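 Cells kept at 37 °C, 5% CO2 in DMEM or RPMI-1640 with 10% FBS and 1% penicillin/streptomycin, then seeded at 3000 cells/well (adherent) or 10,000 cells/well (suspension). Exposed to a range of concentrations for 72 h. CCK-8 added for 1-4 h before reading A450. […] Three independent experiments.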

PC-9 = assay: Antiproliferative activity against human PC9 cells assessed as inhibition of cell viability after 72 hrs by CCK-8 assay; format: functional, cell-based; settings: PC-9, 72 h; method in brief: as §1
A549 = assay: Induction of apoptosis in human A549 cells assessed as viable cells at 0.5 uM after 48 hrs by AnnexinV-FITC/PI staining-based flow cytometric analysis (reference value: 88.8%); format: functional; settings: A549, 48 h, read-out: Activity
NCI-H1299 [1] = assay: Antitumour activity against human H1299 cells xenografted in po dosed Balb/c mouse assessed as inhibition of tumour growth after 21 days by digital caliper method; format: functional, organism-based
Method in brief: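 Female nude mice, 6-8 weeks old, injected subcutaneously with 1×10^6 H1299 cells (100 µL of a 1×10^7/mL suspension in serum-free medium). At 100-120 mm3, randomized into groups of 5. Dosed orally each day for 21 days with drug dissolved in DMSO, or with vehicle. Caliper measurements and body weight taken every other day. Volume = short²×long×0.5. Growth inhibition based on change in volume relative to vehicle. Tumours weighed at the end.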

[2] = target: Cytoplasmic tyrosine-protein kinase BMX (Homo sapiens) (UniProt P51813); assay: Inhibition of full-length recombinant human BMX at 1 uM using poly(Glu, Tyr) 4:1 as substrate measured after 40 mins in presence of [gamma33P]ATP by scintillation counting method relative to control
Method in brief: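 Percent inhibition of kinase activity at a single compound concentration, measured by the outsourced Eurofins KinaseProfiler panel. Values are the mean of two independent experiments.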

Homo sapiens = species: Homo sapiens; assay: Inhibition of recombinant human BrSK2 […] mutant (2 to end residues) at 1 uM using KKLNRTLSFAEPG as substrate measured after 40 mins in presence of [gamma33P]ATP by scintillation counting method relative to control
[3] = target: Dual specificity mitogen-activated protein kinase kinase 7 (Homo sapiens) (UniProt O14733); assay: Inhibition of recombinant human MKK7 (2 to end residues) at 1 uM using unactive JNK1a1 as substrate measured after 40 mins in presence of [gamma33P]ATP by scintillation counting method relative to control
[4] = target: CDK2/Cyclin A2 (Homo sapiens) (UniProt P24941+P20248); assay: Inhibition of recombinant full-length human CDK2/cyclinA at 1 uM using Histone H1 as substrate measured after 40 mins in presence of [gamma33P]ATP by scintillation counting method relative to control; format: protein-complex assay
[5] = target: Cyclin-dependent kinase 13/Cyclin-K (Homo sapiens) (UniProt Q14004+O75909); assay: Inhibition of human full length recombinant CDK13/cyclinK at 1 uM using RSRSRSRSRSRSRSR as substrate incubated for 120 mins in presence of [gamma-33P]ATP at by radiometric assay relative to control; format: protein-complex assay
Sequence of Cyclin-dependent kinase 13/Cyclin-K (Homo sapiens) (O75909 whole entry, looked up, the tested form may be a part, canonical isoform): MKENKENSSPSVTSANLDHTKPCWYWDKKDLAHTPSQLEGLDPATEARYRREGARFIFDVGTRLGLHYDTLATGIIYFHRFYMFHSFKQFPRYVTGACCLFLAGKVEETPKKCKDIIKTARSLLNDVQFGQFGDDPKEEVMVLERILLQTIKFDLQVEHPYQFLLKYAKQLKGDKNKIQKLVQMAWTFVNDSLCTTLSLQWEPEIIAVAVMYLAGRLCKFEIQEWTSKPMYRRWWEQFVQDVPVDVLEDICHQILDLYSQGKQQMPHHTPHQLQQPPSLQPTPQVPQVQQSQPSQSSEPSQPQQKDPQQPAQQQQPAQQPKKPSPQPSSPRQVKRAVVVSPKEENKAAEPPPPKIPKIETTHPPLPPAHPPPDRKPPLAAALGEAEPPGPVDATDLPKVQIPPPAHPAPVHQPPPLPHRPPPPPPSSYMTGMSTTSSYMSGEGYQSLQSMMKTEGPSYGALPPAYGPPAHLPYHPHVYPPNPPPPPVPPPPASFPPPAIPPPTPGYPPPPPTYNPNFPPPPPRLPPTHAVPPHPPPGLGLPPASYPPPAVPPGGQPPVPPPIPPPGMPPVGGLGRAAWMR
Sequence of Cyclin-dependent kinase 13/Cyclin-K (Homo sapiens) (Q14004 whole entry, looked up, the tested form may be a part, canonical isoform): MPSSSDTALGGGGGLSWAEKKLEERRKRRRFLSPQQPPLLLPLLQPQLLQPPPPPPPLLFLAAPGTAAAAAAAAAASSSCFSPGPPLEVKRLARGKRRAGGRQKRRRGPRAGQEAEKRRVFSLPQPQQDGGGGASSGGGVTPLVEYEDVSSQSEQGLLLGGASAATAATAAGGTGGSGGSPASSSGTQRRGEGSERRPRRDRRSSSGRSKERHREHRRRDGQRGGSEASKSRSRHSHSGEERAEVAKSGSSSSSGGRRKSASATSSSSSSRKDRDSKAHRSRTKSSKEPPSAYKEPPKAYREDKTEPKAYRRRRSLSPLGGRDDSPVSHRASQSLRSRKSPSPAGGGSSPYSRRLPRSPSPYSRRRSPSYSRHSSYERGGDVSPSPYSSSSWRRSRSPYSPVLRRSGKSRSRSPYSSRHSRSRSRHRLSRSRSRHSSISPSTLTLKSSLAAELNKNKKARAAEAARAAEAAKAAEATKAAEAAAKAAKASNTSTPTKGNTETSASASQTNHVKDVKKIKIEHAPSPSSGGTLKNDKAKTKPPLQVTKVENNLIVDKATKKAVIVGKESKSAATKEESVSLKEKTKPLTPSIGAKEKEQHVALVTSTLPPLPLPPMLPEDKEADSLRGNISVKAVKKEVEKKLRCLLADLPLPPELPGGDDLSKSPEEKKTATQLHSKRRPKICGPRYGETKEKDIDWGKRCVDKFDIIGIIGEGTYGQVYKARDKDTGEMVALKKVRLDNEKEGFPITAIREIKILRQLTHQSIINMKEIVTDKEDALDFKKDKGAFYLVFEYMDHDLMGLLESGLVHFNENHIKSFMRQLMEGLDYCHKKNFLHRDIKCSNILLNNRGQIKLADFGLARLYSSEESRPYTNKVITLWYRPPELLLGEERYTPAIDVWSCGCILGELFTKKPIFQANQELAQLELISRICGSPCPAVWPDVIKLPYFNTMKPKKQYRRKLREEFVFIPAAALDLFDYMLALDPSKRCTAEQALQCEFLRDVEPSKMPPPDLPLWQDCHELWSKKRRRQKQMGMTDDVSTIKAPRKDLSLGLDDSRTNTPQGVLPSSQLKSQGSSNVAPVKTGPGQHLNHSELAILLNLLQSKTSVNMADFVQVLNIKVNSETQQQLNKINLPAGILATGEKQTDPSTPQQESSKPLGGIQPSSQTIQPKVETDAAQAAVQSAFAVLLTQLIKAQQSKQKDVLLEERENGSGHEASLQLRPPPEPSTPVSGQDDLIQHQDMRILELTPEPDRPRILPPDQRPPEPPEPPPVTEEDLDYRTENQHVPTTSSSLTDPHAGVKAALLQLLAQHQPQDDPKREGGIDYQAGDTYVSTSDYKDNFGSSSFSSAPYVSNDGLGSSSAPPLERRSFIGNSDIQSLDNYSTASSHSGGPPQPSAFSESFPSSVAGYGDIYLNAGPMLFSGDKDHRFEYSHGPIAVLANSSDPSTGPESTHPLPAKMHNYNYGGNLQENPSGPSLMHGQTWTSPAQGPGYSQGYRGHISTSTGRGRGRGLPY

[6] = target: Casein kinase I isoform delta (Homo sapiens) (UniProt P48730); assay: Inhibition of recombinant human CK1delta (1 to 294 residues) at 1 uM using KRRRALS(p)VASLPGL as substrate measured after 40 mins in presence of [gamma33P]ATP by scintillation counting method relative to control
[7] = target: NUAK family SNF1-like kinase 2 (Homo sapiens) (UniProt Q9H093); assay: Inhibition of recombinant full-length human NUAK2 at 1 uM using KKKVSRSGLYRSPSMPENLNRPR as substrate measured after 40 mins in presence of [gamma33P]ATP by scintillation counting method relative to control
[8] = target: Serine/threonine-protein kinase PAK 3 (Homo sapiens) (UniProt O75914); assay: Inhibition of recombinant full-length human PAK3 at 1 uM using RRRLSFAEPG as substrate measured after 40 mins in presence of [gamma33P]ATP by scintillation counting method relative to control
[9] = target: Serine/threonine-protein kinase D3 (Homo sapiens) (UniProt O94806); assay: Inhibition of recombinant full-length human PKD3 at 1 uM using KKLRRTLSVA as substrate measured after 40 mins in presence of [gamma33P]ATP by scintillation counting method relative to control
Sequence of Serine/threonine-protein kinase D3 (Homo sapiens) (O94806 whole entry): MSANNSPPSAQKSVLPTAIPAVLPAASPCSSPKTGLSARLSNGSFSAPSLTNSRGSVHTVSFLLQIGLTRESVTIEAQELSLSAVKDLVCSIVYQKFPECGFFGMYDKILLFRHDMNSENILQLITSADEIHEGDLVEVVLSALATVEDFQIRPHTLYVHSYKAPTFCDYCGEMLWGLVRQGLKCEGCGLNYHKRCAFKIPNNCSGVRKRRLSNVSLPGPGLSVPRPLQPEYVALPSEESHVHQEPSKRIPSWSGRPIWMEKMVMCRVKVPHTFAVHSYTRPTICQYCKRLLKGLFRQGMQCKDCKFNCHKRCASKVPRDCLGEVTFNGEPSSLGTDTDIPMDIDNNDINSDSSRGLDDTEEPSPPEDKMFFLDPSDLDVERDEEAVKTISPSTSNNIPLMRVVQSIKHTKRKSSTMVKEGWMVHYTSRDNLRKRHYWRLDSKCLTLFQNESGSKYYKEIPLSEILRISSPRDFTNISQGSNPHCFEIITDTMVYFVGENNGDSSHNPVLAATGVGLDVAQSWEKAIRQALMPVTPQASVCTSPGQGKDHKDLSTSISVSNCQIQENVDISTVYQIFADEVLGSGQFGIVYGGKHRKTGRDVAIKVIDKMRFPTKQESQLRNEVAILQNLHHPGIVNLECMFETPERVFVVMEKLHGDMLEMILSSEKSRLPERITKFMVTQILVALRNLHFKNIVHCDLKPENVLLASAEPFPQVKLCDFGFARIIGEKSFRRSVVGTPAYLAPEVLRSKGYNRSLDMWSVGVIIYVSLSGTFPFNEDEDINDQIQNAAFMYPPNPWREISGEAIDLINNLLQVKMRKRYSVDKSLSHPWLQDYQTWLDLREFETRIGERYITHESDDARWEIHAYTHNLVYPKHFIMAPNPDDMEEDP

[10] = target: G protein-coupled receptor kinase 3 (Homo sapiens) (UniProt P35626); assay: Inhibition of recombinant full-length human GRK3 at 1 uM using casein as substrate measured after 40 mins in presence of [gamma33P]ATP by scintillation counting method relative to control
Sequence of G protein-coupled receptor kinase 3 (Homo sapiens) (P35626 whole entry, the tested form may be a part): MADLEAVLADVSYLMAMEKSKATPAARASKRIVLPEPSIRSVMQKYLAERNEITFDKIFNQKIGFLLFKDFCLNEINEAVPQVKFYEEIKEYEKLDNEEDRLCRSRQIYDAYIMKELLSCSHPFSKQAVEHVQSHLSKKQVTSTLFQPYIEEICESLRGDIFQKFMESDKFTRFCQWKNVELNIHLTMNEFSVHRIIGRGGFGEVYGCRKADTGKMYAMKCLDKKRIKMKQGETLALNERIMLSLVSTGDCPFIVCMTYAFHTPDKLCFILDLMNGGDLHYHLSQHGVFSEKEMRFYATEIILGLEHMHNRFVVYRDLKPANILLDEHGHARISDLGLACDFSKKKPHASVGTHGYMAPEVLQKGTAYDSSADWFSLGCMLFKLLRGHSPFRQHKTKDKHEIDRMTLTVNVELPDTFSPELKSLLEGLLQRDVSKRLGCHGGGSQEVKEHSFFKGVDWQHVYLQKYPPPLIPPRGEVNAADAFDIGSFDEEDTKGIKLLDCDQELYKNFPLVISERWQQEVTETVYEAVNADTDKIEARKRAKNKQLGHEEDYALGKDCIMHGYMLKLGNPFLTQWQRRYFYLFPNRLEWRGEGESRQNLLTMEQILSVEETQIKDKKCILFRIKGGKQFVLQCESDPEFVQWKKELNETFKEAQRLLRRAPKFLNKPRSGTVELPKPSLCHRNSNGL

[11] = target: Tyrosine-protein kinase ITK/TSK (Homo sapiens) (UniProt Q08881); assay: Inhibition of recombinant human ITK (352 to 617 residues) at 1 uM using myelin basic protein as substrate measured after 40 mins in presence of [gamma33P]ATP by scintillation counting method relative to control
[12] = target: Tyrosine-protein kinase JAK2 (Homo sapiens) (UniProt O60674); assay: Inhibition of recombinant human JAK2 (808 to end residues) at 1 uM using KTFCGTPEYLAPEVRREPRILSEEEQEMFRDFDYIADWC as substrate measured after 40 mins in presence of [gamma33P]ATP by scintillation counting method relative to control
[13] = target: Serine/threonine-protein kinase 10 (Homo sapiens) (UniProt O94804); assay: Inhibition of recombinant human LOK (1 to 348 residues) at 1 uM using RLGRDKYKTLRQIRQ as substrate measured after 40 mins in presence of [gamma33P]ATP by scintillation counting method relative to control
Sequence of Serine/threonine-protein kinase 10 (Homo sapiens) (O94804 whole entry, looked up, the tested form may be a part): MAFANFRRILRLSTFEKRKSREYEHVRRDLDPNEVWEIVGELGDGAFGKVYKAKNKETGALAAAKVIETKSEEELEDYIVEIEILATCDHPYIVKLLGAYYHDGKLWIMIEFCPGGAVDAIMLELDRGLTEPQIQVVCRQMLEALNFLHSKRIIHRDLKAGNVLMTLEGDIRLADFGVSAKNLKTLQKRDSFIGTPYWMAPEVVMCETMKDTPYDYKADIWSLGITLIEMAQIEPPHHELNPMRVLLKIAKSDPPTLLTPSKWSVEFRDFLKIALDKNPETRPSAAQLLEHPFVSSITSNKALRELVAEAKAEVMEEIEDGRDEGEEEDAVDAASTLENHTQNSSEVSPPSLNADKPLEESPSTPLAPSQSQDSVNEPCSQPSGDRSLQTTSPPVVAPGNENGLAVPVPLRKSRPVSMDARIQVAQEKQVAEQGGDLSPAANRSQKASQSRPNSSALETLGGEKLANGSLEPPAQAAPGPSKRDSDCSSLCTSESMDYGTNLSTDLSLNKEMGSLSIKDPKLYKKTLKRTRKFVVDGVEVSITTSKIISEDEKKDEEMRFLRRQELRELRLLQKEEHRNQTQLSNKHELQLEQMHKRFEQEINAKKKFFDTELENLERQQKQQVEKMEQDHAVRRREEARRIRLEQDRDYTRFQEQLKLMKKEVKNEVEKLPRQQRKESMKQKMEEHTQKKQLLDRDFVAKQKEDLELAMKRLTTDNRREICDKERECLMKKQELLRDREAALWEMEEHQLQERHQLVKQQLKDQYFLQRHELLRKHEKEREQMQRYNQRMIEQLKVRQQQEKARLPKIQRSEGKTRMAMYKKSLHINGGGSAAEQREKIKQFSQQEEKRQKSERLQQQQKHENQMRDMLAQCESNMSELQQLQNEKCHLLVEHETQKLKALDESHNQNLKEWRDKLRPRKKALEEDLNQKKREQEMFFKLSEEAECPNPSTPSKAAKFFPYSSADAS

[14] = target: Serine-protein kinase ATM (Homo sapiens) (UniProt Q13315); assay: Inhibition of recombinant full-length human ATM at 1 uM using GST-cMyc-p53 as substrate measured after 40 mins by ELISA relative to control
[15] = target: Phosphatidylinositol 4-phosphate 5-kinase type-1 alpha (Homo sapiens) (UniProt Q99755); assay: Inhibition of recombinant full-length human PIP5K1alpha at 1 uM using phosphatidylinositol 4-phosphate as substrate measured after 40 mins by HTRF assay relative to control
[16] = target: Cyclin-dependent kinase 9 (Homo sapiens) (UniProt P50750); settings: 0.25 uM
Sequence of Cyclin-dependent kinase 9 (Homo sapiens) (P50750 whole entry): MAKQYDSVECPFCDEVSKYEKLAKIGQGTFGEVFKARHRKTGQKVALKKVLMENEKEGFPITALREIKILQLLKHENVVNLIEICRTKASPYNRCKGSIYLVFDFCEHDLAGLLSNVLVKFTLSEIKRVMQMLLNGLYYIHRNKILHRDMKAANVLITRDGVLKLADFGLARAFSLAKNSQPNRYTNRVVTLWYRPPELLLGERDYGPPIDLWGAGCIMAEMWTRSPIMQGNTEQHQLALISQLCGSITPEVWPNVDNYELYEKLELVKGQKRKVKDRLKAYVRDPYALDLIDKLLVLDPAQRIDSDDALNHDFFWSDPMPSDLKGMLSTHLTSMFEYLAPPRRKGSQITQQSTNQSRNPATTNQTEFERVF

NCI-H1299 [17] = assay: Antitumour activity against human H1299 cells xenografted in Balb/c mouse assessed as effect on cyclin T1 level at 20 to 80 mg/kg, po administered for 3 weeks by immunohistochemistry

Compound: CN(C)C(=O)c1cc2cnc(Nc3ccc(NC(=O)CCCCCCCN=C=S)cc3)nc2n1C1CCCC1
- inhibition at 10 µM (SiHa): 97%
- IC50 (NCI-H1975): 837 nM
- IC50 (PC-9): 947 nM
- viability at 0.5 µM (A549): 78.8%
- TGI (NCI-H1299 [1]): Dose-dependent effect
- inhibition [2]: 90%
- inhibition (Homo sapiens): 14%
- inhibition [3]: 35%
- inhibition [4]: 58%
- inhibition [5]: 26%
- inhibition [6]: -2%
- inhibition [7]: 66%
- inhibition [8]: 2%
- inhibition [9]: 15%
- inhibition [10]: 3%
- inhibition [11]: 91%
- inhibition [12]: 4%
- inhibition [13]: 71%
- inhibition [14]: 6%
- inhibition [15]: 30%
- inhibition [16]: Active
- Activity (NCI-H1299 [17]): inactive
